The record followed here is ChEMBL document CHEMBL1146033, “Synthesis, calpain inhibitory activity, and cytotoxicity of P2-substituted proline and thiaproline peptidyl aldehydes and peptidyl alpha-ketoamides” (J Med Chem, 2006).

Molecules are shown by their SMILES.

Assay [1] is described as follows: Selectivity ratio, Ki for human cathepsin B/Ki for porcine mu calpain.
The test system of assay [2] is HeLa. Briefly: Antiproliferative activity against human HeLa cell line by MTT assay. Format: functional. The method in brief:
(§1)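 Cells seeded at 2000 to 15000 per well, exposed to drug at 1 to 100 µM for 96 h at 37 °C, 5% CO2; untreated wells as negative control. MTT (5 mg/mL) added for final 2-4 h, formazan dissolved in DMSO, absorbance at 595 nm. GI50 (50% reduction in living cells vs untreated) from nonlinear regression of % survival against concentration.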
(In general: Formazan colour is commonly taken as a measure of viable cells.)

For assay [3], the target named is Cathepsin B (Homo sapiens, UniProt P07858). Briefly: Inhibition of human liver cathepsin B. The method in brief:
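Human liver cathepsin B (1 nM) in 50 mM NaOAc pH 6.0, 1 mM EDTA, 0.5 mM DTT, with Z-Arg-Arg-AMC at 50 or 250 µM and varying inhibitor in DMSO (2% total). Ki from Dixon plots of triplicate-averaged data, intersecting lines r ≥ 0.95; selectivity ratio = cathepsin B Ki / µ-calpain Ki.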

Assay [4] deals with DU-145. Briefly: Antiproliferative activity against human DU145 cell line by MTT assay. Format: functional. In outline:
as §1

Assay [5] has as its target T1, Calpain-1 catalytic subunit (Sus scrofa, UniProt P35750).
T1 sequence (P35750 whole entry): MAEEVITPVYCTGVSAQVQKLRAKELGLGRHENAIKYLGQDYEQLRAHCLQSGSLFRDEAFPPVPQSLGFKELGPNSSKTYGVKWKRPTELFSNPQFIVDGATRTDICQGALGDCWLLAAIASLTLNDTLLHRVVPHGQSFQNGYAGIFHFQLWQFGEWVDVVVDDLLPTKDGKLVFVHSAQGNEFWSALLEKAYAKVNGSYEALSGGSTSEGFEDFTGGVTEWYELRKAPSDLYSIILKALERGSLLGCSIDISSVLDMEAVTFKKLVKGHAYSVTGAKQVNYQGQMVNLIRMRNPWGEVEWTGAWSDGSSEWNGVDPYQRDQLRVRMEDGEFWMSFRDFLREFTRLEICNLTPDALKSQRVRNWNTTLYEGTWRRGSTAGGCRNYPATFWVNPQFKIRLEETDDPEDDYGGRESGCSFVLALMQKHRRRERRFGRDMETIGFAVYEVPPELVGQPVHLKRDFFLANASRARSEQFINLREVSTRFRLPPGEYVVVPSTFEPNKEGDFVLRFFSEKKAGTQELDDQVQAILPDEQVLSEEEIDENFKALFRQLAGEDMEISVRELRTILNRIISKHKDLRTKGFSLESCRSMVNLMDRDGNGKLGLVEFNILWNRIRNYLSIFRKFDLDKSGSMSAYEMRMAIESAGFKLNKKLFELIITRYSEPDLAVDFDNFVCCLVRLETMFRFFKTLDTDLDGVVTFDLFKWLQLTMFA
Briefly: Inhibition of porcine erythrocyte mu calpain. In outline:
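µ-Calpain (1 µg, porcine erythrocyte) in 50 mM Tris HCl pH 7.4, 50 mM NaCl, 10 mM DTT, 1 mM EDTA, 1 mM EGTA, 5 mM CaCl2, fluorogenic Suc-Leu-Tyr-AMC at 0.2 or 1.0 mM, varying inhibitor in DMSO (2% total). Ki from Dixon plots (1/v vs I) of triplicate-averaged data, intersecting lines r ≥ 0.95.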

Assay [6] concerns Jurkat. Briefly: Antiproliferative activity against human Jurkat cell line by MTT assay. Format: functional. In outline: as §1
Assay [7] concerns Daudi. Briefly: Antiproliferative activity against human Daudi cell line by MTT assay. Format: functional. The method in brief:
as §1

Assay [8] concerns Jurkat. Briefly: Inhibition of calpain-mediated production of spectrin breakdown products in Jurkat cells at 20 uM. Also noted: scale not given: the % may be the effect or the level left. Format: functional, Homo sapiens. The method in brief:
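Jurkat cells washed in HEPES-buffered saline, preincubated 10 min with inhibitor at 20 µM, then ionomycin (20 µM final) and Ca2+ (5 mM final) added; 60 min at 37 °C. Lysates resolved by SDS-PAGE, immunoblotted for α-spectrin and β-actin, chemiluminescence. 145/150-kDa spectrin breakdown doublet quantified by densitometry, normalized to β-actin.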

Assay [9] concerns PC-3. Briefly: Antiproliferative activity against human PC3 cell line by MTT assay. The format is functional. The method in brief: as §1

As usually defined, the GI50 is the concentration giving 50% growth inhibition. The term Ki denotes the dissociation constant of the complex between target and ligand, obtained from inhibition or displacement. `O=CC(Cc1ccccc1)NC(=O)[C@H]1CCCN1S(=O)(=O)c1ccc([N+](=O)[O-])cc1` (stereo not given in full): the Selectivity ratio in assay [1] was determined as 188. For the same compound, the GI50 is 40.4 µM in assay [2]; 42.4 µM in assay [4]; 33.8 µM in [6]; 32.5 µM in [7]; 49.3 µM in assay [9]. In addition, the Ki in assay [3] turned out to be 3.75 µM; in [5] it was 0.02 µM. Also, the Activity in assay [8] is recorded as 22.8%.

As to `Cc1ccc(S(=O)(=O)N2CSC[C@@H]2C(=O)NC(C=O)Cc2ccccc2)cc1` (stereo not given in full), in assay [1], the Selectivity ratio is 1.7. For the same compound, the GI50 worked out at 4.37 µM in [2]; 6 µM in assay [4]; 3.21 µM in assay [6]; 2.17 µM in assay [7]; 5.17 µM in [9]. For the same compound, the inhibition constant (Ki) amounted to 0.119 µM in assay [3] and 0.07 µM in assay [5]. The same compound returned an Activity in [8] of 82.4%.

For `Cc1ccc(S(=O)(=O)N2CCC[C@@H]2C(=O)NC(C=O)Cc2ccccc2)cc1` (stereo not given in full), the Selectivity ratio in assay [1] worked out at 151. The GI50 in assay [2] was found to be 48.9 µM; in [4], 45.2 µM; in [6], 17.6 µM; in [7], 16.7 µM; in [9], 40.1 µM. The Ki in assay [3] stood at 12.1 µM; in [5], 0.081 µM.

Consider `COc1ccc(S(=O)(=O)N2CCC[C@@H]2C(=O)NC(C=O)Cc2ccccc2)cc1` (mixture of isomers), for which the Selectivity ratio in [1] came to 40. Further, the GI50 stood at 38.5 µM in [2]; 63.2 µM in [4]; 25.4 µM in [6]; 35.3 µM in [7]; 19.7 µM in assay [9]. For the same compound, the figures for the Ki in [3] and in assay [5] were 1.48 µM and 0.037 µM, respectively.

`O=CC(Cc1ccccc1)NC(=O)[C@H]1CSCN1S(=O)(=O)c1ccc(I)cc1` (mixture of isomers): the Selectivity ratio in assay [1] was 2.61. Besides, the GI50 in [2] stood at 5.42 µM; in [4], 6.29 µM; in [6], 5.97 µM; in assay [7], 4.48 µM; in [9] it was 6.38 µM. Further, the Ki is 0.11 µM in [3] and 0.042 µM in [5].

In the case of `Cc1ccc(S(=O)(=O)N2CCC[C@@H]2C(=O)NC(Cc2ccccc2)C(=O)C(=O)NCCc2ccccc2)cc1` (mixture of isomers), in assay [1], the Selectivity ratio was determined as 8.12. For the same compound, the GI50 came to 22.9 µM in assay [2]; 22.6 µM in assay [4]; 21.9 µM in assay [6]; 19.6 µM in [7]; 20.8 µM in assay [9]. Further, the Ki in assay [3] turned out to be 6.9 µM; in assay [5] it was 0.85 µM.

For the compound `CCCCS(=O)(=O)N1CCC[C@@H]1C(=O)NC(C=O)Cc1ccccc1` (mixture of isomers), in assay [1], the Selectivity ratio was found to be 4.72. Besides, the Ki in assay [3] came to 1.48 µM; in assay [5], 0.313 µM.

Consider `O=CC(Cc1ccccc1)NC(=O)[C@H]1CSCN1S(=O)(=O)c1ccc(Br)cc1` (mixture of isomers), for which, in assay [1], the Selectivity ratio was found to be 1.21. Besides, the Ki in assay [3] was found to be 0.09 µM; in assay [5] it was 0.074 µM.

In the case of `O=CC(Cc1ccccc1)NC(=O)[C@H]1CCCN1S(=O)(=O)c1ccc(Br)cc1` (mixture of isomers), the Selectivity ratio in [1] came out at 34.5. Further, the values for the Ki in [3] and in assay [5] were 4.42 µM and 0.128 µM, respectively.

Consider `O=CC(Cc1ccccc1)NC(=O)[C@H]1CCCN1S(=O)(=O)c1ccc(Cl)cc1` (mixture of isomers), for which the Selectivity ratio in [1] worked out at 38.2. In addition, the Ki in assay [3] turned out to be 5.4 µM; in assay [5] it was 0.141 µM.

Consider `O=CC(Cc1ccccc1)NC(=O)[C@H]1CCCN1S(=O)(=O)c1ccc(F)cc1` (mixture of isomers), for which the Selectivity ratio in assay [1] was determined as 18.1. The GI50 in assay [2] was 27.4 µM; in assay [4] it was 24.8 µM; in [6], 24.2 µM; in [7], 24.8 µM; in assay [9], 27.1 µM. Also, the Ki in assay [3] was 6.99 µM; in [5] it was 0.386 µM.

Consider `COc1ccc(S(=O)(=O)N2CCC[C@@H]2C(=O)NC(Cc2ccccc2)C(=O)C(=O)NCCc2ccccc2)cc1` (mixture of isomers), for which the Selectivity ratio in assay [1] was determined as 5.7. Also, the GI50 in [2] was 31.4 µM; in assay [4] it was 30 µM; in assay [6], 23.8 µM; in assay [7], 22.4 µM; in [9], 14.6 µM. Moreover, the Ki in assay [3] was found to be 2.59 µM; in assay [5], 0.45 µM.

Turning to `O=CC(Cc1ccccc1)NC(=O)[C@H]1CCCN1S(=O)(=O)c1ccccc1[N+](=O)[O-]` (mixture of isomers), the Selectivity ratio in [1] was 10.9. Moreover, the Ki in [3] turned out to be 4.61 µM; in [5], 0.424 µM.

Take `O=CC(Cc1ccccc1)NC(=O)[C@H]1CCCN1S(=O)(=O)c1ccccc1` (mixture of isomers): in [1], the Selectivity ratio turned out to be 13. In addition, the figures for the Ki in assay [3] and in assay [5] were 2.47 µM and 0.196 µM, respectively.

For the compound `O=CC(Cc1ccccc1)NC(=O)[C@H]1CCCN1S(=O)(=O)c1cccc2ccccc12` (mixture of isomers), the Selectivity ratio in assay [1] was 13. For the same compound, the Ki is 2.54 µM in assay [3] and 0.191 µM in assay [5].

In the case of `O=CC(Cc1ccccc1)NC(=O)[C@H]1CSCN1S(=O)(=O)c1ccc(F)cc1` (mixture of isomers), in assay [1], the Selectivity ratio came to 3.09. For the same compound, the GI50 in [2] worked out at 7.12 µM; in assay [4], 6.22 µM; in [6], 6.13 µM; in assay [7] it was 3.54 µM; in [9] it was 7.04 µM. In addition, the results for the inhibition constant (Ki) in [3] and in [5] were 0.34 µM and 0.11 µM, respectively.

In the case of `O=CC(Cc1ccccc1)NC(=O)[C@H]1CSCN1S(=O)(=O)c1ccc(Cl)cc1` (mixture of isomers), the Selectivity ratio in [1] was 2.5. The figures for the Ki in assay [3] and in [5] were 0.23 µM and 0.09 µM, respectively.

In the case of `CC(C)S(=O)(=O)N1CCC[C@@H]1C(=O)NC(C=O)Cc1ccccc1` (mixture of isomers), the Selectivity ratio in assay [1] was determined as 1.19. Also, the values for the Ki in [3] and in [5] were 3.5 µM and 0.836 µM, respectively.

Regarding `O=CC(Cc1ccccc1)NC(=O)[C@H]1CCCN1S(=O)(=O)c1ccc(I)cc1` (mixture of isomers), the Selectivity ratio in assay [1] is 131. The Ki was 4.18 µM in assay [3] and 0.033 µM in assay [5].

In the case of `O=CC(Cc1ccccc1)NC(=O)[C@H]1CCCN1S(=O)(=O)c1cccc([N+](=O)[O-])c1` (mixture of isomers), the Selectivity ratio in [1] stood at 21.3. Besides, the values for the Ki in assay [3] and in assay [5] were 5.45 µM and 0.256 µM, respectively.

Regarding `O=C(NCCc1ccccc1)C(=O)C(Cc1ccccc1)NC(=O)[C@H]1CCCN1S(=O)(=O)c1ccc([N+](=O)[O-])cc1` (mixture of isomers), the Selectivity ratio in assay [1] came to 18.1. The GI50 in [2] came out at 27.6 µM; in assay [4], 31.8 µM; in assay [6] it was 21.3 µM; in assay [7] it was 23.1 µM; in assay [9] it was 27.8 µM. Further, the Ki amounted to 12.1 µM in assay [3] and 0.28 µM in assay [5].
